Reference: ChEMBL document CHEMBL3867450, “Synthesis of Natural Acylphloroglucinol-Based Antifungal Compounds against Cryptococcus Species” (J Nat Prod, 2016)
Converted amounts (≈) assume the structure as drawn. The source made the active and inactive calls. The rule behind the calls is not given here.

Key:
[1] = Antifungal activity against Cryptococcus neoformans ATCC 90113 assessed as growth inhibition at 20 ug/ml measured after 72 hrs by CLSI method; type: functional
How it was run: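 Primary screen against C. neoformans ATCC 90113 by a modified CLSI method at 20 μg/mL. Growth inhibition above 50% at this concentration was scored as active and taken to further testing.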

[2] = Antifungal activity against Cryptococcus neoformans ATCC 90113 assessed as growth inhibition measured after 72 hrs by CLSI method; type: functional
How it was run: (§1)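 Susceptibility testing by a modified CLSI (formerly NCCLS) method against C. neoformans ATCC 90113, C. neoformans H99 (from Duke University) or C. gattii ATCC 32609. The top test concentration was 20 μg/mL. MIC is the lowest concentration allowing no detectable growth. IC50 is the concentration giving 50% growth inhibition.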

[3] = Cytotoxicity against African green monkey Vero cells assessed as reduction in viable cells measured after 48 hrs by neutral red dye-based method; type: toxicity, cell-based; conditions: African green monkey (Chlorocebus sabaeus)
How it was run: (§2)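 Vero (African green monkey kidney […]) and LLC-PK1 (pig kidney epithelial) cells were scored for viability by neutral red uptake. The top test concentration was 50 μg/mL. IC50 is the concentration causing 50% growth inhibition of the mammalian cells.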

[4] = Selectivity index, ratio of IC50 for African green monkey Vero cells to MIC for Cryptococcus neoformans ATCC 90113; type: toxicity, cell-based; conditions: read-out: Selectivity Index
How it was run: (§3)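 Selectivity index is the mammalian-cell IC50 (neutral red assay, Vero or LLC-PK1) divided by the MIC against C. neoformans ATCC 90113 (modified CLSI method).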

[5] = tested on: Cryptococcus bacillisporus; experiment: Antifungal activity against Cryptococcus gattii ATCC 32609 assessed as growth inhibition measured after 72 hrs by CLSI method; type: functional; conditions: ATCC 32609, 72 h; how it was run: as §1
[6] = Cytotoxicity against pig LLC-PK1 cells assessed as reduction in viable cells measured after 48 hrs by neutral red dye-based method; type: toxicity, cell-based; conditions: pig (Sus scrofa); how it was run: as §2
[7] = Selectivity index, ratio of IC50 for pig LLC-PK1 cells to MIC for Cryptococcus neoformans ATCC 90113; type: toxicity, cell-based; conditions: read-out: Selectivity Index; how it was run: as §3
Cryptococcus neoformans [8] = experiment: Antifungal activity against Cryptococcus neoformans H99 assessed as growth inhibition measured after 72 hrs by CLSI method; type: functional; conditions: var grubii H99 ; how it was run: as §1
[9] = tested on: Cryptococcus bacillisporus; experiment: Antifungal activity against Cryptococcus gattii ATCC 32609 assessed as growth inhibition at 20 ug/ml measured after 72 hrs by CLSI method; type: functional; conditions: ATCC 32609, 72 h, read-out: GI
Cryptococcus neoformans [10] = experiment: Antifungal activity against Cryptococcus neoformans ATCC 90113 assessed as growth inhibition at 20 ug/ml measured after 72 hrs by CLSI method; conditions: read-out: GI
Staphylococcus aureus = experiment: Antibacterial activity against Staphylococcus aureus ATCC 29213 by CLSI method; type: functional

SMILES | growth inhibition (GI) [1] | MIC [2] | IC50 at 48 h [3] | selectivity ratio [4] | MIC [5] | IC50 at 48 h [6] | selectivity ratio [7] | MIC (Cryptococcus neoformans [8]) | inhibition of growth at 20 µg/mL [9] | inhibition of growth at 20 µg/mL (Cryptococcus neoformans [10]) | MIC (Staphylococcus aureus) | Activity (Staphylococcus aureus)
CC(C)(C)C(=O)c1c(O)cc(O)cc1O | < 50% |  |  |  |  |  |  |  |  |  |  | 
CC(C)=CCC/C(C)=C/CC/C(C)=C/Cc1c(O)cc(O)c(C(=O)C(C)C)c1O | > 50% | 7.5 µg/mL (≈ 18.7 µM) | 25 µg/mL (≈ 62.4 µM) | 3.3 | 7.5 µg/mL (≈ 18.7 µM) | 27 µg/mL (≈ 67.4 µM) | 3.6 | 5 µg/mL (≈ 12.5 µM) |  |  |  | 
C[C@@H]1[C@H](O)[C@@H](C)/C=C/C=C/C=C/C=C/C=C/C=C/C=C/[C@H](O[C@@H]2O[C@H](C)[C@@H](O)[C@H](N)[C@@H]2O)C[C@@H]2O[C@](O)(C[C@@H](O)C[C@@H](O)[C@H](O)CC[C@@H](O)C[C@@H](O)CC(=O)O[C@H]1C)C[C@H](O)[C@H]2C(=O)O [AMPHOTERICIN B] |  | 0.4 µg/mL (≈ 0.433 µM) |  |  | 0.3 µg/mL (≈ 0.325 µM) |  |  | 0.3 µg/mL (≈ 0.325 µM) |  |  |  | 
CCCC(=O)c1c(O)cc(O)cc1O | < 50% |  |  |  |  |  |  |  |  |  |  | 
CCCC(=O)c1c(O)cc(O)c(C(=O)c2ccccc2)c1O | > 50% | 6.7 µg/mL (≈ 22.3 µM) | 14.3 µg/mL (≈ 47.6 µM) | 2.1 | 5 µg/mL (≈ 16.6 µM) | 27 µg/mL (≈ 89.9 µM) | 4 | 6.7 µg/mL (≈ 22.3 µM) |  |  |  | 
CCOC(=O)Cc1c(O)cc(O)c(C(=O)C(C)C)c1O | < 50% |  |  |  |  |  |  |  | < 50% | < 50% |  | 
CC(C)C(=O)c1c(O)cc(O)c(Cc2ccc(C(C)C)cc2)c1O | > 50% | 1.5 µg/mL (≈ 4.57 µM) | > 50 µg/mL | > 33.3 | 2.1 µg/mL (≈ 6.39 µM) | > 50 µg/mL | > 33.3 | 2.1 µg/mL (≈ 6.39 µM) |  |  | 10 µg/mL (≈ 30.4 µM) | 
CC(C)C(=O)c1c(O)cc(OCc2c(F)cccc2Cl)cc1O | < 50% |  |  |  |  |  |  |  |  |  |  | 
CC(C)C(=O)c1c(O)cc(O)c(C(=O)c2ccccc2)c1O | > 50% | 10 µg/mL (≈ 33.3 µM) | 23 µg/mL (≈ 76.6 µM) | 2.3 | 8.3 µg/mL (≈ 27.6 µM) | 42.5 µg/mL (≈ 142 µM) | 4.3 | 10 µg/mL (≈ 33.3 µM) |  |  |  | 
CC(C)=CCc1c(O)cc(O)c(C(=O)C(C)(C)C)c1O | < 50% |  |  |  |  |  |  |  |  |  |  | 
C#CCc1c(O)cc(O)c(C(=O)C(C)C)c1O | < 50% |  |  |  |  |  |  |  | < 50% | < 50% |  | 
CC(C)C(=O)c1c(O)cc(O)c(Cc2ccc([N+](=O)[O-])cc2)c1O | > 50% | 6.7 µg/mL (≈ 20.2 µM) | 18 µg/mL (≈ 54.3 µM) | 2.7 | 5 µg/mL (≈ 15.1 µM) | 28 µg/mL (≈ 84.5 µM) | 4.2 | 10 µg/mL (≈ 30.2 µM) |  |  |  | 
CC(C)C(=O)c1c(O)cc(OCc2ccc(C(C)C)cc2)cc1O | < 50% |  |  |  |  |  |  |  |  |  |  | 
CC(C)=CCC/C(C)=C/Cc1c(O)cc(O)c(C(=O)C(C)C)c1O | > 50% | 1.7 µg/mL (≈ 5.11 µM) | 22.5 µg/mL (≈ 67.7 µM) | 13.2 | 1 µg/mL (≈ 3.01 µM) | 24.5 µg/mL (≈ 73.7 µM) | 14.4 | 1.7 µg/mL (≈ 5.11 µM) |  |  |  | 
CC(C)C(=O)c1c(O)cc(O)c(Cc2ccccc2)c1O | > 50% | 6.7 µg/mL (≈ 23.4 µM) | 28 µg/mL (≈ 97.8 µM) | 4.2 | 10 µg/mL (≈ 34.9 µM) | 28.5 µg/mL (≈ 99.5 µM) | 4.3 | 16.7 µg/mL (≈ 58.3 µM) |  |  |  | 
COc1cc(C(=O)c2c(O)cc(O)c(C(=O)C(C)C)c2O)cc(OC)c1OC | < 50% |  |  |  |  |  |  |  | < 50% | < 50% |  | 
CC(C)C(=O)c1c(O)cc(O)c(Cc2c(Cl)cccc2Cl)c1O | > 50% | 1 µg/mL (≈ 2.82 µM) | 27.5 µg/mL (≈ 77.4 µM) | 27.5 | 2.1 µg/mL (≈ 5.91 µM) | 29.5 µg/mL (≈ 83 µM) | 29.5 | 4.2 µg/mL (≈ 11.8 µM) |  |  |  | 
CC(C)C(=O)c1c(O)cc(O)c(C(=O)c2ccc(F)cc2)c1O | > 50% | 8.3 µg/mL (≈ 26.1 µM) | 13.5 µg/mL (≈ 42.4 µM) | 1.6 | 6.7 µg/mL (≈ 21 µM) | 27.5 µg/mL (≈ 86.4 µM) | 3.3 | 11.7 µg/mL (≈ 36.8 µM) |  |  |  | 

SMILES | growth inhibition (GI) [1] | MIC [2] | IC50 at 48 h [3] | selectivity ratio [4] | MIC [5] | IC50 at 48 h [6] | selectivity ratio [7] | MIC (Cryptococcus neoformans [8]) | inhibition of growth at 20 µg/mL [9] | inhibition of growth at 20 µg/mL (Cryptococcus neoformans [10]) | MIC (Staphylococcus aureus) | Activity (Staphylococcus aureus)
CC(C)C(=O)c1c(O)cc(O)c(C(=O)C(C)C)c1O | > 50% | 2.5 µg/mL (≈ 9.39 µM) | 11.5 µg/mL (≈ 43.2 µM) | 4.6 | 2.1 µg/mL (≈ 7.89 µM) | 17.5 µg/mL (≈ 65.7 µM) | 7 | 3.3 µg/mL (≈ 12.4 µM) |  |  | 1.3 µg/mL (≈ 4.88 µM) | 
CC(C)C(=O)c1c(O)cc(O)cc1OCC(=O)NC(C)(C)C | < 50% |  |  |  |  |  |  |  |  |  |  | 
CC(C)C(=O)c1c(O)cc(OCC(=O)NC(C)(C)C)cc1O | < 50% |  |  |  |  |  |  |  |  |  |  | 
CC(C)C(=O)c1c(O)cc(O)cc1OCc1c(F)cccc1Cl | > 50% | 5 µg/mL (≈ 14.8 µM) | > 50 µg/mL | > 10 | 5 µg/mL (≈ 14.8 µM) | > 50 µg/mL | > 10 | 8.3 µg/mL (≈ 24.5 µM) |  |  |  | Active
CCOC(=O)COc1cc(O)c(C(=O)C(C)C)c(OCC(=O)OCC)c1 | < 50% |  |  |  |  |  |  |  |  |  |  | 
CC(C)C(=O)c1c(O)cc(O)c(Cc2c(F)cccc2Cl)c1O | > 50% | 1.7 µg/mL (≈ 5.02 µM) | 28 µg/mL (≈ 82.7 µM) | 16.5 | 4.2 µg/mL (≈ 12.4 µM) | 26.3 µg/mL (≈ 77.6 µM) | 15.5 | 6.7 µg/mL (≈ 19.8 µM) |  |  |  | 
CCCC(=O)c1c(O)cc(O)c(C(=O)CCC)c1O | > 50% | 2.1 µg/mL (≈ 7.89 µM) | 14.5 µg/mL (≈ 54.5 µM) | 6.9 | 1.5 µg/mL (≈ 5.63 µM) | 24.5 µg/mL (≈ 92 µM) | 11.7 | 2.5 µg/mL (≈ 9.39 µM) |  |  |  | 
OC(Cn1cncn1)(Cn1cncn1)c1ccc(F)cc1F [FLUCONAZOLE] |  | 6.3 µg/mL (≈ 20.6 µM) |  |  | 25 µg/mL (≈ 81.6 µM) |  |  | 12.5 µg/mL (≈ 40.8 µM) |  |  |  | 
COc1cccc2c1C(=O)c1c(O)c3c(c(O)c1C2=O)C[C@@](O)(C(=O)CO)C[C@@H]3O[C@H]1C[C@H](N)[C@H](O)[C@H](C)O1 [DOXORUBICIN] |  |  | > 10 µg/mL |  |  | 1.3 µg/mL (≈ 2.39 µM) |  |  |  |  |  | 
CC(C)C(=O)c1c(O)cc(O)cc1O | < 50% |  |  |  |  |  |  |  |  |  |  | 
COc1ccc(C(=O)c2c(O)cc(O)c(C(=O)C(C)C)c2O)cc1 | > 50% | 13.3 µg/mL (≈ 40.3 µM) | 10.5 µg/mL (≈ 31.8 µM) | 0.8 | 8.3 µg/mL (≈ 25.1 µM) | 24.8 µg/mL (≈ 75.1 µM) | 1.9 | 10 µg/mL (≈ 30.3 µM) |  |  |  | 
C=CCc1c(O)cc(O)c(C(=O)C(C)C)c1O | < 50% |  |  |  |  |  |  |  | < 50% | < 50% |  | 
CCOC(=O)COc1cc(O)c(C(=O)C(C)C)c(O)c1 | < 50% |  |  |  |  |  |  |  |  |  |  | 
CC(C)C(=O)c1c(O)cc(O)c(CC#N)c1O | < 50% |  |  |  |  |  |  |  | < 50% | < 50% |  | 
CC(C)=CCc1c(O)cc(O)c(C(=O)C(C)C)c1O | > 50% | 5 µg/mL (≈ 18.9 µM) | 18 µg/mL (≈ 68.1 µM) | 3.6 | 5 µg/mL (≈ 18.9 µM) | 31 µg/mL (≈ 117 µM) | 6.2 | 8.3 µg/mL (≈ 31.4 µM) |  |  |  | 
CC(C)C(=O)c1c(O)cc(O)cc1OCc1c(Cl)cccc1Cl | > 50% | 8.3 µg/mL (≈ 23.4 µM) | 32.5 µg/mL (≈ 91.5 µM) | 3.9 | 5 µg/mL (≈ 14.1 µM) | 34.5 µg/mL (≈ 97.1 µM) | 4.2 | 5 µg/mL (≈ 14.1 µM) |  |  |  | 
CCOC(=O)COc1cc(O)cc(O)c1C(=O)C(C)C | < 50% |  |  |  |  |  |  |  |  |  |  | 
CCCC(=O)c1c(O)cc(O)c(CC=C(C)C)c1O | > 50% | 3.3 µg/mL (≈ 12.5 µM) | 16.3 µg/mL (≈ 61.7 µM) | 4.9 | 5 µg/mL (≈ 18.9 µM) | 28 µg/mL (≈ 106 µM) | 8.5 | 8.3 µg/mL (≈ 31.4 µM) |  |  |  | 
